The values below come from ChEMBL document CHEMBL1140294 (J Med Chem, 2005).

Holding throughout (assay type): cell-based
The target of data set [1] is T1, ATP-dependent translocase ABCB1 (Homo sapiens, UniProt P08183). The data set can be described thus: Reversal of P-gp-mediated multidrug resistance in doxorubicin-resistant human K562 cells assessed as drug concentration causing half-maximal increase in nuclear pirarubicin concentration. The conditions noted are these: read-out: Activity.
For data set [2], the target named is T1, ATP-dependent translocase ABCB1. The data set can be described thus: Reversal of P-gp-mediated multidrug resistance in doxorubicin-resistant human K562 cells assessed as increase in nuclear pirarubicin concentration.
For data set [3] the target is unchanged. The data set can be described thus: Reversal of P-gp-mediated multidrug resistance in human K562 cells assessed as drug concentration causing 40% increase in nuclear pirarubicin concentration. The method, boiled down: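 Doxorubicin-resistant K 562 cells in exponential phase. Pirarubicin uptake monitored by fluorescence at 590 nm (ex 480 nm) in HEPES buffer (pH 7.25) at 37 °C. The reported value, [I]0.5, is the modulator concentration giving a 40% increase in nuclear pirarubicin concentration (α = 0.4).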

T1 sequence (P08183 whole entry): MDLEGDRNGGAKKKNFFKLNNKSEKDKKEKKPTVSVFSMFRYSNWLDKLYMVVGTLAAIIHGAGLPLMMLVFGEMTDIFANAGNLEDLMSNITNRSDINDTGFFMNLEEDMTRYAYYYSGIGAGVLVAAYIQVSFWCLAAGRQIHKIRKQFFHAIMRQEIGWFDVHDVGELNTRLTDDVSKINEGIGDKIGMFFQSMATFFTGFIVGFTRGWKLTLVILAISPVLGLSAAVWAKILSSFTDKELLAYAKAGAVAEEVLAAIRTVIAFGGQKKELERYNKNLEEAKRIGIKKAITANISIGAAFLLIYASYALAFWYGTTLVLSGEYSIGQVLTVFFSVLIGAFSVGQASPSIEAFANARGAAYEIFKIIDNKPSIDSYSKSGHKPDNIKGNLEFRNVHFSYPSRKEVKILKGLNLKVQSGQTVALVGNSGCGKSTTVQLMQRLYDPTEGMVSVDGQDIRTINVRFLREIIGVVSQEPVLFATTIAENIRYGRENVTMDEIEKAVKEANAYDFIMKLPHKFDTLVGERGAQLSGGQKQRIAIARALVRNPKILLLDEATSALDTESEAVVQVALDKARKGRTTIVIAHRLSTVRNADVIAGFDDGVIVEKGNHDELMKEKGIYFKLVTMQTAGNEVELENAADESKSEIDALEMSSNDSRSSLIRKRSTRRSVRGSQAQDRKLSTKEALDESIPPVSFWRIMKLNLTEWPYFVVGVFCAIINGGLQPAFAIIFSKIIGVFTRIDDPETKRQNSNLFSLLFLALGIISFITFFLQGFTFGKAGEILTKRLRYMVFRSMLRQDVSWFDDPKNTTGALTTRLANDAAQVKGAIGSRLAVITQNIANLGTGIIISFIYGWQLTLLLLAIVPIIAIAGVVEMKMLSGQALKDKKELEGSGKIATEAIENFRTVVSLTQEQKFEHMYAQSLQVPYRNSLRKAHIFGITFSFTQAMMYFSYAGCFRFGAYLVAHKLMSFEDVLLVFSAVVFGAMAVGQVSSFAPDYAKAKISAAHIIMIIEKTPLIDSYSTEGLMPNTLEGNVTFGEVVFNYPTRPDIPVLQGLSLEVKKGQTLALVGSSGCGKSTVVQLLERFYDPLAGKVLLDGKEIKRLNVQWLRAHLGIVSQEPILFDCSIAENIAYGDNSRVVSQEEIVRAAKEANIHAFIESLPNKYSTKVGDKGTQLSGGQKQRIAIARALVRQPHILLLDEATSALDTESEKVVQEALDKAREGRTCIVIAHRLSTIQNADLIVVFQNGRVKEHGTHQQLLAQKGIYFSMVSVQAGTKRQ

Consider `COc1cc(/C=C/C(=O)OCCCCCCCN(C)CCCCCCCOC(=O)c2c3ccccc3cc3ccccc23)cc(OC)c1OC`, for which the EC50 in data set [1] amounted to 0.15 µM. In addition, the Alpha max in data set [2] was 0.55.

As for `COc1cc(/C=C/C(=O)OCCN(C)CCOC(=O)c2c3ccccc3cc3ccccc23)cc(OC)c1OC`, the EC50 in data set [1] is 1 µM. Also, the Alpha max in data set [2] is recorded as 0.84.

Take `COc1cc(/C=C/C(=O)OCCCN(C)CCN(C)CCCOC(=O)C2c3ccccc3-c3ccccc32)cc(OC)c1OC`: the EC50 in data set [1] was 0.57 µM. Further, the Alpha max in data set [2] is recorded as 0.64.

For `COc1cc(/C=C/C(=O)OCCCCCN(C)CCCCCOC(=O)C2c3ccccc3-c3ccccc32)cc(OC)c1OC`, in data set [1], the EC50 was 0.11 µM. Further, the Alpha max in data set [2] is given as 0.83.

Take `COc1cc(/C=C/C(=O)OCCN(C)CCOC(=O)c2ccccc2)cc(OC)c1OC`: in data set [1], the EC50 was 3.7 µM. In addition, the Alpha max in data set [2] came out at 0.86.

As for `COc1cc(/C=C/C(=O)OCCCNCCCOC(=O)c2cc(OC)c(OC)c(OC)c2)cc(OC)c1OC`, the EC50 in data set [1] amounted to 0.5 µM. The Alpha max in data set [2] is 1.

Consider `COc1cc(/C=C/C(=O)OCCOCCN(C)CCOCCOC(=O)c2cc(OC)c(OC)c(OC)c2)cc(OC)c1OC`, for which the EC50 in data set [1] was determined as 4.2 µM. In addition, in data set [2], the Alpha max turned out to be 0.9.

With `COc1cc(/C=C/C(=O)OCCCN(C)CCN(C)CCCOC(=O)/C=C/c2cc(OC)c(OC)c(OC)c2)cc(OC)c1OC`, the EC50 in data set [1] amounted to 2.6 µM. In addition, the Alpha max in data set [2] is listed as 0.8.

For the compound `COc1cc(/C=C/C(=O)OCCCNCCCOC(=O)c2c3ccccc3cc3ccccc23)cc(OC)c1OC`, in data set [1], the EC50 came to 0.21 µM. Moreover, the Alpha max in data set [2] was determined as 0.74.

For `COc1cc(/C=C/C(=O)OCCCCCN(C)CCCCCOC(=O)c2c3ccccc3cc3ccccc23)cc(OC)c1OC`, the EC50 in data set [1] was found to be 0.1 µM. In data set [2], the Alpha max turned out to be 0.8.

On to `COc1cc(/C=C/C(=O)OCCCCCN(C)CCCCCOC(=O)c2cc(OC)c(OC)c(OC)c2)cc(OC)c1OC`, for which, in data set [1], the EC50 was 0.8 µM. For the same compound, the Alpha max in data set [2] is 0.84.

Turning to `COc1cc(/C=C/C(=O)OCCN(C)CCOC(=O)C2c3ccccc3-c3ccccc32)cc(OC)c1OC`, the EC50 in data set [1] stood at 0.8 µM. In addition, the Alpha max in data set [2] is listed as 0.7.

`COc1ccc(C(C#N)(CCCN(C)c2c3ccccc3cc3ccccc23)C(C)C)cc1OC` (stereo unspecified): the EC50 in data set [1] came to 0.05 µM. Besides, the Alpha max in data set [2] was 0.7.

In the case of `COc1cc(/C=C/C(=O)OCCCN2CCN(CCCOC(=O)c3cc(OC)c(OC)c(OC)c3)CC2)cc(OC)c1OC`, the EC50 in data set [1] is 0.38 µM. For the same compound, the Alpha max in data set [2] was 0.61.

Take `COc1cc(/C=C/C(=O)OCCCN2CCN(CCCOC(=O)C3c4ccccc4-c4ccccc43)CC2)cc(OC)c1OC`: the EC50 in data set [1] stood at 0.23 µM. In addition, the Alpha max in data set [2] was 0.7.

In the case of `COc1cc(/C=C/C(=O)OCCOCCN(C)CCOCCOC(=O)c2c3ccccc3cc3ccccc23)cc(OC)c1OC`, in data set [1], the EC50 was found to be 0.17 µM. Further, in data set [2], the Alpha max was found to be 0.84.

As to `COc1ccc(C(C#N)(CCC(=O)OCCCNCCCOC(=O)c2c3ccccc3cc3ccccc23)C(C)C)cc1OC` (stereo unspecified), the EC50 in data set [1] was determined as 2.1 µM. The Alpha max in data set [2] amounted to 0.9.

Take `COc1ccc(C(C#N)(CCC(=O)OCCCN2CCN(CCCOC(=O)c3c4ccccc4cc4ccccc34)CC2)C(C)C)cc1OC` (stereo unspecified): in data set [1], the EC50 came to 0.62 µM. For the same compound, in data set [2], the Alpha max stood at 0.65.

As for `COc1cc(/C=C/C(=O)OCCCN(C)CCN(C)CCCOC(=O)c2cc(OC)c(OC)c(OC)c2)cc(OC)c1OC`, the EC50 in data set [1] was found to be 1.3 µM. Besides, in data set [2], the Alpha max is reported as 0.78.

As for `COc1cc(/C=C/C(=O)OCCCN(C)CCCOC(=O)c2c3ccccc3cc3ccccc23)cc(OC)c1OC`, in data set [1], the EC50 turned out to be 0.18 µM. Also, the Alpha max in data set [2] is listed as 0.78.

On to `COc1cc(/C=C/C(=O)OCCN(C)CCOC(=O)c2ccc(OC)c(OC)c2OC)cc(OC)c1OC`, for which the EC50 in data set [1] is 6.4 µM. For the same compound, the Alpha max in data set [2] worked out at 0.8.

Take `COc1cc(/C=C/C(=O)OCCCCCCCN(C)CCCCCCCOC(=O)c2cc(OC)c(OC)c(OC)c2)cc(OC)c1OC`: the EC50 in data set [1] turned out to be 1 µM. Also, the Alpha max in data set [2] is 0.55.

Consider `COc1cc(/C=C/C(=O)OCCCN2CCN(CCCOC(=O)c3c4ccccc4cc4ccccc34)CC2)cc(OC)c1OC`, for which the EC50 in data set [1] turned out to be 0.16 µM. Besides, the Alpha max in data set [2] was found to be 0.9.

In the case of `COc1cc(/C=C/C(=O)OCCN(C)CCOC(=O)c2cc(OC)c(OC)c(OC)c2)cc(OC)c1OC`, the EC50 in data set [1] was determined as 3.1 µM. Besides, the Alpha max in data set [2] turned out to be 0.86.

Turning to `CN(CCCOC(=O)c1c2ccccc2cc2ccccc12)CCN(C)CCCOC(=O)c1c2ccccc2cc2ccccc12`, in data set [3], the Activity was 0.8 µM. The Alpha max in data set [2] is reported as 0.5.

On to `COc1cc(/C=C/C(=O)OCCCCCCN(C)CCCCCCOC(=O)c2c3ccccc3cc3ccccc23)cc(OC)c1OC`, for which, in data set [1], the EC50 worked out at 0.61 µM. Besides, the Alpha max in data set [2] was 0.68.

For the compound `COc1cc(/C=C/C(=O)OCCCN(C)CCN(C)CCCOC(=O)c2c3ccccc3cc3ccccc23)cc(OC)c1OC`, the EC50 in data set [1] amounted to 0.19 µM. Also, the Alpha max in data set [2] worked out at 0.7.

In the case of `COc1cc(/C=C/C(=O)OCCCN2CCN(CCCOC(=O)/C=C/c3cc(OC)c(OC)c(OC)c3)CC2)cc(OC)c1OC`, the EC50 in data set [1] stood at 0.37 µM. Moreover, the Alpha max in data set [2] came out at 0.8.

Turning to `COc1cc(/C=C/C(=O)OCCCN(C)CCCOC(=O)c2cc(OC)c(OC)c(OC)c2)cc(OC)c1OC`, the EC50 in data set [1] is 0.6 µM. The Alpha max in data set [2] is on record as 0.9.

On to `COc1cc(/C=C/C(=O)OCCOCCNCCOCCOC(=O)c2cc(OC)c(OC)c(OC)c2)cc(OC)c1OC`, for which the EC50 in data set [1] was 7 µM. The Alpha max in data set [2] came to 1.

Turning to `COc1ccc(C(C#N)(CCC(=O)OCCCN(C)CCN(C)CCCOC(=O)c2c3ccccc3cc3ccccc23)C(C)C)cc1OC` (stereo unspecified), in data set [1], the EC50 was 0.4 µM. Besides, in data set [2], the Alpha max is 0.74.

With `COc1cc(/C=C/C(=O)OCCCCCCN(C)CCCCCCOC(=O)c2cc(OC)c(OC)c(OC)c2)cc(OC)c1OC`, in data set [1], the EC50 amounted to 2 µM. Moreover, the Alpha max in data set [2] is listed as 0.6.

Turning to `O=C(OCCCN1CCN(CCCOC(=O)c2c3ccccc3cc3ccccc23)CC1)c1c2ccccc2cc2ccccc12`, the Activity in data set [3] was found to be 2.5 µM. Besides, in data set [2], the Alpha max was determined as 0.5.
